For assay [1], the species on record is Homo sapiens. Briefly: In vitro inhibition of U 46619 induced aggregation of washed human platelets. The assay is classed as functional.
In assay [2] the target is T1, Thromboxane-A synthase (Homo sapiens, UniProt P24557).
T1 sequence (P24557 whole entry): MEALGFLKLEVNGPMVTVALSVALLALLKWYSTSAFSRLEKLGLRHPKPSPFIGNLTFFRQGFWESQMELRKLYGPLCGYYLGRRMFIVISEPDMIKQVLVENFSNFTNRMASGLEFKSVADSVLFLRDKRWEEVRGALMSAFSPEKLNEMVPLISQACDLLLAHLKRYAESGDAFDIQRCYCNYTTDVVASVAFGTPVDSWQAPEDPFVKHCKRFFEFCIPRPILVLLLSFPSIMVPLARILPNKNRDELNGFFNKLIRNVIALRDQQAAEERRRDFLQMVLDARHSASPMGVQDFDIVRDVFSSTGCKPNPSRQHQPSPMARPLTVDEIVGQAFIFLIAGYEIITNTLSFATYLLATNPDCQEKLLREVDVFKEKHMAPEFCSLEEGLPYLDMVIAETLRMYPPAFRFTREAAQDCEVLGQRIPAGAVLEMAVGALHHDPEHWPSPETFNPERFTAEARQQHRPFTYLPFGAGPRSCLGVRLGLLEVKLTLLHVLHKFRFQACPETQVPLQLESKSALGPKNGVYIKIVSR
Briefly: In vitro inhibition of thromboxane synthase using [14C]arachidonic acid. The essentials:
(§1)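 Human platelet microsomal preparation incubated with [14C]arachidonic acid; thromboxane synthase activity read as TxB2 formation; IC50 determined.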

A further assay is filed under the species Canis familiaris. Put plainly: In vitro inhibition of U 46619 induced contraction of dog saphenous vein. The format is functional. The following applies: Canis lupus familiaris, read-out: pA2 (converted). An outline of the steps: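 Dog saphenous vein rings 2-3 mm in modified Krebs buffer with 1.0 μM indomethacin, 95% O2/5% CO2, 37 °C, 2.0 g preload, isometric tension.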

Assay [3] is filed under the species Homo sapiens. Briefly: In vitro inhibition of U 46619 induced aggregation of human PRP. The format is functional, organism-based.
The target in assay [4] is T1, Thromboxane-A synthase. Put plainly: In vitro inhibition of Thromboxane synthase using [14C]arachidonic acid […]. The essentials: as §1

The IC50 is the point on the concentration scale where inhibition reaches its midpoint. Read a high IC50 as lower potency.

For `O=C(O)CCC/C=C\C[C@@H]1C2CCC(C2)[C@@]1(CCCCCc1ccccc1)c1cccnc1` (some centres not stated), the IC50 in the assay listed under Homo sapiens [1] amounted to 1500 nM; on Thromboxane-A synthase [2] it was 790 nM.

On to `O=C(O)CCCCCC[C@@H]1C2CCC(C2)C1c1cccnc1` (some centres not stated), for which the IC50 in the assay listed under Homo sapiens [1] is 9770 nM; at Thromboxane-A synthase [2], 125 nM.

Regarding `O=C(O)CC/C=C\C[C@@]1(c2cccnc2)C2CCC(C2)[C@H]1CNS(=O)(=O)c1ccc(Cl)cc1` (some centres not stated), the figures for the IC50 in the assay listed under Homo sapiens [1], at Thromboxane-A synthase [2] and in the assay filed under Homo sapiens [3] were 30 nM, 340 nM and 10800 nM, respectively. Besides, the Kb in the assay filed under Canis familiaris is 3.24 nM.

As for `O=C(O)CCCCCC[C@@H]1C2CCC(C2)[C@@H]1c1cccnc1` (some centres not stated), the IC50 in the assay listed under Homo sapiens [1] turned out to be 7250 nM; at Thromboxane-A synthase [2], 54 nM.

Consider `O=C(O)CCCCO/N=C(/c1cccnc1)c1cccc(C(F)(F)F)c1` [RIDOGREL], for which the IC50 came out at 1280 nM in the assay filed under Homo sapiens [1], 3 nM on Thromboxane-A synthase [4] and 2830 nM in the assay filed under Homo sapiens [3]. The Kb in the assay listed under Canis familiaris is 447 nM.

`O=C(O)CCCC/C=C\C[C@@H]1C2CCC(C2)C1c1cccnc1` (some centres not stated) returned an IC50 on Thromboxane-A synthase [4] of 165 nM.

Regarding `O=C(O)CCCCCC[C@H]1C2CCC(C2)[C@H]1c1cccnc1` (some centres not stated), the IC50 in the assay listed under Homo sapiens [1] turned out to be 13000 nM; against Thromboxane-A synthase [2], 7 nM.

The record behind these values is ChEMBL document CHEMBL1125883, “Thromboxane receptor antagonism combined with thromboxane synthase inhibition. 1. (+/-)-(3-pyridinylbicycloheptyl)alkanoic acids” (J Med Chem, 1991).
